Series [1] concerns the target C-X-C chemokine receptor type 4 (Homo sapiens) (UniProt P61073). The series is described as follows: Competitive inhibition of biotinylated TN14003 binding to CXCR4 in human MDA-MB-231 cells preincubated for 10 mins followed by biotinylated-TN14003 addition measured after 30 mins by streptavidin-rhodamine staining based fluorescence microscopic analysis. The series is classed as cell-based. In a few lines: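 MDA-MB-231 cells, 2 × 10⁴ per well, seeded two days ahead. Compound (1, 10, 100 or 1000 nM) added for 10 min at room temperature, then fixed in ice-cold 4% paraformaldehyde and rehydrated in PBS. Biotinylated TN14003 0.05 μg/mL for 30 min at RT, PBS washes, streptavidin-rhodamine (1:150) 30 min at RT. Read by fluorescence microscopy. EC = lowest concentration reducing rhodamine staining versus control.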

Series [2] concerns Mus musculus. The series is described as follows: Antiinflammatory activity against carrageenan-induced paw oedema in C57BL/6J mouse assessed as hind paw thickness at 10 mg/kg, ip daily dosed 30 mins after carrageenan challenge and measured 74 hrs carrageenan challenge and 2 hrs post last dose by caliper method (reference value: 3.05 millimeter). The series is classed as functional. Put shortly: (§1)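 Female C57BL/6J mice, five per group; 50 μL λ-carrageenan (1% w/v in saline) injected subcutaneously into one hind paw, 50 μL saline into the other as non-inflamed control. Vehicle-only i.p. controls. Sacrifice 74 h after challenge and 2 h after last dose. Paw thickness measured palm to back with caliper. Edema = injected minus contralateral paw. Suppression % = treated versus control group.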
(Carrageenan injected into the paw causes an acute inflammation.)

The test system of series [3] is Mus musculus. The series is described as follows: Antiinflammatory activity against carrageenan-induced paw oedema in C57BL/6J mouse assessed as paw swollen thickness at 10 mg/kg, ip daily dosed 30 mins after carrageenan challenge and measured 74 hrs carrageenan challenge and 2 hrs post last dose by caliper method (reference value: 0.68 millimeter). The series is classed as functional. In a few lines:
as §1

Series [4] deals with Mus musculus. Nature of the series: Antiinflammatory activity in C57BL/6J mouse assessed as reduction in carrageenan-induced accumulation of inflammatory cells in paw tissue at 10 mg/kg, ip daily dosed 30 mins after carrageenan challenge and measured 74 hrs carrageenan challenge and 2 hrs post last dose by H and E staining based histopathological analysis. The series is classed as functional, organism-based.

Series [5] concerns the target C-X-C chemokine receptor type 4 (Homo sapiens) (UniProt P61073). Nature of the series: Inhibition of CXCR4-mediated chemotaxis in human MDA-MB-231 cells assessed as reduction in CXCL12alpha-induced cell invasion at 100 nM incubated for 22 hrs by hematoxylin/eosin dye-based matrigel assay relative to control. Put shortly:
(§2)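 Matrigel invasion chamber with MDA-MB-231 cells. Compound (100 nM) added to cells before seeding in the top chamber; CXCL12α 200 ng/mL in the bottom chamber as chemoattractant, serum-free medium. Incubated 22 h. Non-invading cells swabbed off; invaded cells fixed in methanol and H&E stained, then counted. Inhibition relative to untreated invasion.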

Series [6] has as its system Mus musculus. Nature of the series: Antiinflammatory activity in C57BL/6J mouse assessed as reduction of carrageenan-induced inflammation and tissue damage in paw by measuring edema volume and thickness at 10 mg/kg, ip daily dosed 30 mins after carrageenan challenge and measured 74 hrs carrageenan challenge and 2 hrs post last dose by H and E staining based histopathological analysis. The series is classed as functional, organism-based.

The subject of series [7] is Mus musculus. Nature of the series: Antiinflammatory activity in C57BL/6J mouse assessed as inhibition of carrageenan-induced paw edema at 10 mg/kg, ip daily dosed 30 mins after carrageenan challenge and measured 74 hrs carrageenan challenge and 2 hrs post last dose by caliper method relative to control. The series is classed as functional. Put shortly:
as §1

In another series the test system is MCF-10A. The series is described as follows: Cytotoxicity against human MCF10A cells at 100 uM incubated for 24 hrs by CellTiter-96AQ based MTT assay. The series is classed as cell-based. In a few lines: (§3)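 Cells seeded at 3000 per well and grown 24 h at 37 °C in CO₂. Treated with compound for 24 h at 37 °C, top concentration 100 μM. CellTiter 96AQ reagent added for 2 h more, then absorbance read at 490 nm.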
In general terms: Formazan colour is commonly taken as a measure of viable cells.

A further series concerns MDA-MB-231. The series is described as follows: Cytotoxicity against human MDA-MB-231 cells at 100 uM incubated for 24 hrs by CellTiter-96AQ based MTT assay. The series is classed as cell-based. As to conditions: mda-mb-231, 24 h. Put shortly: as §3
A short description of series [8]: Tmax in Sprague-Dawley rat at 10 mg/kg, ig measured for 5 min to 6 hrs by LC/MS/MS analysis. The series is classed as ADME, organism-based. Particulars: in vivo, po. In a few lines:
(§4)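 Two male SD rats given 10 mg/kg intragastrically in 10% DMSO/90% PBS. Blood drawn at 5, 15, 30 min and 1, 2, 4, 6 h, centrifuged 4000 rpm for 5 min at 4 °C. Protein precipitation, then LC/MS/MS in SRM mode with internal standard. Parameters from noncompartmental analysis of plasma concentration-time data.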

Series [9] is described as follows: Half life in Sprague-Dawley rat at 10 mg/kg, ig measured for 5 min to 6 hrs by LC/MS/MS analysis. The series is classed as ADME, organism-based. As to conditions: in vivo, po. Put shortly: as §4
The next series deals with SK-BR-3. The series is described as follows: Cytotoxicity against human SKBR3 cells at 100 uM incubated for 24 hrs by CellTiter-96AQ based MTT assay. The series is classed as cell-based. Particulars: sk-br-3, 24 h. Put shortly:
as §3

The target of series [10] is C-X-C chemokine receptor type 4 (Homo sapiens) (UniProt P61073). The series is described as follows: Potency index, Ratio of EC for AMD3100 to EC for test compound for inhibition of biotinylated TN14003 binding to CXCR4 in human MDA-MB-231 cells preincubated for 10 mins followed by biotinylated-TN14003 addition measured after 30 mins by streptavidin-rhodamine staining based fluorescence microscopic analysis. The series is classed as cell-based.
Chain of C-X-C chemokine receptor type 4 (Homo sapiens) (P61073 whole entry): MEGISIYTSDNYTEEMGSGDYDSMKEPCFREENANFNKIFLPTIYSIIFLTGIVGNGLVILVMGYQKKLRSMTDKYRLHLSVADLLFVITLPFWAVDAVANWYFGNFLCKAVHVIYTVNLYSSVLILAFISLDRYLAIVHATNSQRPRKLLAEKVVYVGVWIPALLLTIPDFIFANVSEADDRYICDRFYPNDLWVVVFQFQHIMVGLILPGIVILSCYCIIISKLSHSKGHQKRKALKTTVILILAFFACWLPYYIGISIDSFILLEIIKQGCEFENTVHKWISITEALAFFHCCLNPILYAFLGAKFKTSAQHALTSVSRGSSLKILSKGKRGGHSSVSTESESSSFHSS

For series [11] the target is unchanged. Nature of the series: Inhibition of CXCR4-mediated chemotaxis in human MDA-MB-231 cells assessed as reduction in CXCL12alpha-induced cell invasion incubated for 22 hrs by hematoxylin/eosin dye-based matrigel assay relative to control. As to conditions: concentration not given here. Put shortly: as §2

Each structure is given as a SMILES string. Activity calls are given as the source filed them. The calls are words filed in the database; no cut-off is given here.

Turning to `Cc1cccc(S(=O)(=O)NCc2ccc(CNC(=O)c3ccc(F)cc3)cc2)c1`, the EC in series [1] worked out at 1 nM.
The same measure, in the same setting: in the case of `O=C(NCc1ccc(CNS(=O)(=O)c2ccc(F)cc2)cc1)c1ccc(F)cc1` it was 1 nM.
With `O=C(NCc1ccc(CNS(=O)(=O)c2cccnc2)cc1)c1ccc(F)cc1`, the EC in series [1] turned out to be 1000 nM.
In series [1], `Cc1ccccc1S(=O)(=O)NCc1ccc(CNC(=O)c2ccc(F)cc2)cc1` registered an EC of 100 nM.
By inhibition is commonly meant the drop in the measured response relative to a control, in per cent. As usually defined, the inhibition in vivo is how much of the control response was suppressed. The term Tmax denotes the time at which the peak concentration occurs. As for `O=C(NCc1ccc(CNS(=O)(=O)c2ccc3c(c2)CCO3)cc1)c1ccc(F)cc1`, the Activity is recorded as 2.64 mm with Mus musculus [2]; 0.21 mm with Mus musculus [3]; “Non-Toxic” in the series with MCF-10A; “Non-Toxic” with MDA-MB-231; “Non-Toxic” with SK-BR-3. In addition, the inhibition result in the series on Mus musculus [4] and in the series on Mus musculus [6] was “Active” throughout. Moreover, the inhibition in series [5] was 83%. In [1], this compound returned an EC of 10 nM. Besides, the inhibition in vivo at 10 mg/kg in the series on Mus musculus [7] amounted to 43%. In [8], the Tmax came out at 0.25 h. This compound also returned a t1/2 in series [9] of 4.77 h.
Regarding `O=C(NCc1ccc(CNS(=O)(=O)c2ccc(CN3CCCC3)cc2)cc1)c1ccc(F)cc1`, the inhibition in series [5] came to 92%. For the same compound, in [1], the EC worked out at 1 nM. The inhibition in vivo at 10 mg/kg in the series on Mus musculus [7] came out at 20%. The Ratio in [10] amounted to 1000.
On to `O=C(NCc1ccc(CNS(=O)(=O)c2ccc([N+](=O)[O-])cc2)cc1)c1ccc(F)cc1`, for which, in [1], the EC was 1000 nM.
Regarding `O=C(NCc1ccc(CNS(=O)(=O)c2cccc(C(F)(F)F)c2)cc1)c1ccc(F)cc1`, in series [5], the inhibition turned out to be 93%. In addition, the EC in series [1] came out at 100 nM. Besides, the inhibition in vivo at 10 mg/kg in the series on Mus musculus [7] was 20%.
`CCN(CC)Cc1ccc(S(=O)(=O)NCc2ccc(CNC(=O)c3ccc(F)cc3)cc2)cc1`: the EC in [1] came out at 1 nM. The Ratio in series [10] was 1000.
With `Cc1ccc(S(=O)(=O)NCc2ccc(CNC(=O)c3ccc(F)cc3)cc2)cc1`, the inhibition in vivo at 10 mg/kg in the series with Mus musculus [7] is 30%. Also, in series [11], the inhibition was determined as 65%.
Compound `Cc1ccc(S(=O)(=O)NCc2ccc(CNC(=O)c3ccc(F)nc3)cc2)cc1` came in with an EC in series [1] greater than 1000 nM.
Still for that read-out and setting: the value for `Cc1ccc(S(=O)(=O)NCc2ccc(CNC(=O)c3ccc(F)cn3)cc2)cc1` was 1000 nM.
In series [1], `O=C(NCc1ccc(CNS(=O)(=O)c2ccccc2Cl)cc1)c1ccc(F)cc1` came in with an EC of 1000 nM.
Still for that read-out and setting: in the case of `O=C(NCc1ccc(CNS(=O)(=O)c2cccc(F)c2)cc1)c1ccc(F)cc1` it was 1000 nM.
Regarding `O=C(NCc1ccc(CNS(=O)(=O)c2cccc(Cl)c2)cc1)c1ccc(F)cc1`, the inhibition in series [5] worked out at 95%. This compound registered an EC in series [1] of 1 nM. Further, the inhibition in vivo at 10 mg/kg with Mus musculus [7] came out at 20%.
Regarding `O=C(NCc1ccc(CNS(=O)(=O)c2cccc3ccccc23)cc1)c1ccc(F)cc1`, the EC in series [1] is 1000 nM.
Same read-out and setting: in the case of `O=C(NCc1ccc(CNS(=O)(=O)c2ccc(F)c(F)c2)cc1)c1ccc(F)cc1` it was 10 nM; in that of `O=C(NCc1ccc(CNS(=O)(=O)c2ccccc2F)cc1)c1ccc(F)cc1`, 10 nM.
`O=C(NCc1ccc(CNS(=O)(=O)c2ccc(Cl)cc2)cc1)c1ccc(F)cc1`: in series [1], the EC came to 100 nM.
Consider `O=C(NCc1ccc(CNS(=O)(=O)c2ccc(CN3CCOCC3)cc2)cc1)c1ccc(F)cc1`, for which the inhibition in series [5] came out at 82%. In addition, the EC in series [1] came to 10 nM. Moreover, in the series with Mus musculus [7], the inhibition in vivo at 10 mg/kg was 20%. Also, in series [10], the Ratio was 100.
As for `O=C(NCc1ccc(CNS(=O)(=O)c2ccc(-c3ccc(F)cc3)cc2)cc1)c1ccc(F)cc1`, the EC in [1] is 100 nM.

The values are drawn from ChEMBL document CHEMBL4346702, “Development of CXCR4 modulators based on the lead compound RB-108” (Eur J Med Chem, 2019).
